The source made the active and inactive calls. No cut-off for these calls is given here.
How the values were obtained:
[1] = test system: MCF7; assay: Binding affinity to c-KIT2 mutant G-quadruplex DNA isolated from human MCF7 cells at 2.5 uM after 48 hrs by dual luciferase reporter gene assay; format: cell-based
In short: (§1)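 MCF-7 cells transiently transfected with a luciferase plasmid carrying the full-length wild-type c-KIT promoter or its mutant, plus pRL-TK. Cells treated 48 h with compound at 2.5 µM or a range of concentrations. Firefly signal normalized to pRL-TK, expressed relative to untreated cells (100%). Triplicates, three independent experiments, standard error.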

[2] = test system: MCF7; assay: Binding affinity to full length wild type c-KIT2 G-quadruplex DNA isolated from human MCF7 cells at 2.5 uM after 48 hrs by dual luciferase reporter gene assay; format: cell-based; in short: as §1
[3] = test system: MCF7; assay: Binding affinity to full length wild type c-KIT1 G-quadruplex DNA isolated from human MCF7 cells at 2.5 uM after 48 hrs by dual luciferase reporter gene assay; format: cell-based; in short: as §1
[4] = test system: HGC-27; assay: Cytotoxicity against HGC27 cells assessed as cell viability after 48 hrs by MTT assay; format: functional, cell-based; details: Homo sapiens, HGC-27, 48 h
[5] = Binding affinity to F10T duplex DNA (unknown origin) assessed as change in melting temperature at 5 uM by FRET assay
[6] = Binding affinity to F-c-KIT2-T G-quadruplex DNA (unknown origin) assessed as change in melting temperature at 5 uM by FRET assay
[7] = Binding affinity to F-c-KIT1-T G-quadruplex DNA (unknown origin) assessed as change in melting temperature at 5 uM by FRET assay
[8] = test system: MCF7; assay: Binding affinity to c-KIT1 mutant G-quadruplex DNA isolated from human MCF7 cells at 2.5 uM after 48 hrs by dual luciferase reporter gene assay; format: cell-based; in short: as §1
[9] = test system: HGC-27; assay: Downregulation of c-KIT mRNA expression in HGC27 cells after 24 hrs by RT-PCR analysis relative to control; format: functional, cell-based; details: Homo sapiens
In short: (§2)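 HGC-27 gastric carcinoma cells treated 24 h at final 1.25, 2.5 or 5 µM. c-KIT mRNA quantified by RT-PCR against β-actin, relative to control.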

[10] = test system: HGC-27; assay: Downregulation of c-KIT mRNA expression in HGC27 cells at 5 uM after 24 hrs by RT-PCR analysis relative to control; format: functional, Homo sapiens; in short: as §2
[11] = test system: HGC-27; assay: Downregulation of c-KIT mRNA expression in HGC27 cells at 2.5 uM after 24 hrs by RT-PCR analysis relative to control; format: functional, Homo sapiens; in short: as §2
[12] = test system: HGC-27; assay: Downregulation of c-KIT mRNA expression in HGC27 cells at 1.25 uM after 24 hrs by RT-PCR analysis relative to control; format: functional, Homo sapiens; in short: as §2
[13] = test system: MCF7; assay: Binding affinity to c-KIT2 mutant G-quadruplex DNA isolated from human MCF7 cells at 5 uM after 48 hrs by dual luciferase reporter gene assay relative to control; format: cell-based; in short: as §1
[14] = test system: MCF7; assay: Binding affinity to c-KIT1 mutant G-quadruplex DNA isolated from human MCF7 cells at 5 uM after 48 hrs by dual luciferase reporter gene assay relative to control; format: cell-based; in short: as §1
[15] = test system: MCF7; assay: Binding affinity to full length wild type c-KIT2 G-quadruplex DNA isolated from human MCF7 cells at 5 uM after 48 hrs by dual luciferase reporter gene assay relative to control; format: cell-based; in short: as §1
[16] = test system: MCF7; assay: Binding affinity to full length wild type c-KIT1 G-quadruplex DNA isolated from human MCF7 cells at 5 uM after 48 hrs by dual luciferase reporter gene assay relative to control; format: cell-based; in short: as §1
[17] = test system: MCF7; assay: Binding affinity to full length wild type c-KIT2 G-quadruplex DNA isolated from human MCF7 cells after 48 hrs by dual luciferase reporter gene assay; format: cell-based; in short: as §1
[18] = test system: MCF7; assay: Binding affinity to full length wild type c-KIT1 G-quadruplex DNA isolated from human MCF7 cells after 48 hrs by dual luciferase reporter gene assay; format: cell-based; in short: as §1
[19] = Binding affinity to c-KIT2 G-quadruplex DNA (unknown origin) at 25 uM by CD spectrophotometric analysis
In short: (§3)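 Circular dichroism spectra of 5 µM c-KIT1 or c-KIT2 oligonucleotide in 10 mM Tris–HCl, pH 7.2, 100 mM KCl, recorded with and without 25 µM ligand. Bands near 263 nm (positive) and 240 nm (negative) monitored.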

[20] = Binding affinity to c-KIT1 G-quadruplex DNA (unknown origin) at 25 uM by CD spectrophotometric analysis; in short: as §3
[21] = Binding affinity to duplex DNA (unknown origin) up to 20 uM by surface plasmon resonance method
In short: (§4)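 SPR binding to immobilized c-KIT1 G-quadruplex or duplex DNA, ligand injected at various concentrations, up to 20 µM. KD obtained by global fitting of the kinetic data to a 1:1 Langmuir binding model.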

[22] = Binding affinity to biotinylated c-KIT1 G-quadruplex DNA (unknown origin) by surface plasmon resonance method; in short: as §4

Row | ΔTm [5] [°C] | ΔTm [6] [°C] | ΔTm [7] [°C] | Activity [21] | Kd [22] [µM] | SMILES | inhibition [1] | inhibition [2] | inhibition [3] | IC50 [4] [µM] | inhibition [8] | other results
1 | 0.1 | 7.5 | 4.2 | – | – | CN1CCN(c2cc3nc(/C=C/c4ccc(NC(=O)CN5CCCCC5)cc4)n(-c4ccccc4)c(=O)c3cc2F)CC1 | inactive | Active | Active | 1.3 | inactive | –
2 | 0 | 7.8 | 5.5 | – | – | CCN(CC)CC(=O)Nc1ccc(/C=C/c2nc3cc(N4CCN(C)CC4)c(F)cc3c(=O)n2-c2ccccc2)cc1 | inactive | Active | Active | 18.4 | inactive | –
3 | 0.4 | 14.3 | 13.4 | inactive | 1.37 | CCN(CC)CCNC(=O)c1ccc(/C=C/c2nc3cc(N4CCN(C)CC4)c(F)cc3c(=O)n2-c2ccccc2)cc1 | inactive | Active | Active | 8.6 | inactive | Activity [9]: Dose-dependent effect; Activity [10]: 35.7%; Activity [11]: 10.4%; Activity [12]: 5.7%; inhibition [13]: 20%; inhibition [14]: 20%; inhibition [15]: 37%; inhibition [16]: 37%; inhibition [17]: Dose-dependent effect; inhibition [18]: Dose-dependent effect; Activity [19]: Active; Activity [20]: Active
4 | 0.4 | 13.4 | 12.3 | inactive | 15.7 | CN1CCN(c2cc3nc(/C=C/c4ccc(C(=O)NCCN5CCCC5)cc4)n(-c4ccccc4)c(=O)c3cc2F)CC1 | inactive | Active | Active | 17.2 | inactive | –
5 | 0.5 | 15.9 | 15.1 | inactive | 1.16 | CN(C)CCNC(=O)c1ccc(/C=C/c2nc3cc(N4CCN(C)CC4)c(F)cc3c(=O)n2-c2ccccc2)cc1 | inactive | Active | Active | 21.2 | inactive | –
6 | 0 | 9.4 | 6.4 | inactive | 0.784 | CN1CCN(c2cc3nc(/C=C/c4ccc(NC(=O)CN5CCCC5)cc4)n(-c4ccccc4)c(=O)c3cc2F)CC1 | inactive | Active | Active | 2.3 | inactive | –
7 | 0 | 12.4 | 11.3 | inactive | 1.88 | CN1CCN(c2cc3nc(/C=C/c4ccc(NC(=O)CCN5CCCC5)cc4)n(-c4ccccc4)c(=O)c3cc2F)CC1 | inactive | Active | Active | 13.4 | inactive | –
8 | 0 | 13.6 | 11.1 | inactive | 0.612 | CCN(CC)CCC(=O)Nc1ccc(/C=C/c2nc3cc(N4CCN(C)CC4)c(F)cc3c(=O)n2-c2ccccc2)cc1 | inactive | Active | Active | 6.8 | inactive | Activity [9]: Dose-dependent effect; Activity [10]: 52.5%; Activity [11]: 22.8%; Activity [12]: 4.9%; inhibition [13]: 22%; inhibition [14]: 22%; inhibition [15]: 45%; inhibition [16]: 45%; inhibition [17]: Dose-dependent effect; inhibition [18]: Dose-dependent effect; Activity [19]: Active; Activity [20]: Active
9 | 0 | 12.6 | 10.7 | inactive | 0.916 | CN1CCN(c2cc3nc(/C=C/c4ccc(NC(=O)CCN5CCCCC5)cc4)n(-c4ccccc4)c(=O)c3cc2F)CC1 | inactive | Active | Active | 8.2 | inactive | –
10 | 0.4 | 16.8 | 15.9 | inactive | 1.99 | CN1CCN(c2cc3nc(/C=C/c4ccc(C(=O)NCCCN5CCCC5)cc4)n(-c4ccccc4)c(=O)c3cc2F)CC1 | inactive | Active | Active | 12.3 | inactive | –
11 | – | – | – | – | – | Cc1ccc(NC(=O)c2ccc(CN3CCN(C)CC3)cc2)cc1Nc1nccc(-c2cccnc2)n1 [IMATINIB] | – | – | – | 3.8 | – | –
